Test results taken from ChEMBL document CHEMBL2390921, “A novel benzazepinone sodium channel blocker with oral efficacy in a rat model of neuropathic pain” (Bioorg Med Chem Lett, 2013).
pIC50: −log10 of the molar value.

What was measured:
[1] = biological target: hERG (KCNH2) (Homo sapiens, UniProt Q12809); experiment: Displacement of [35S]-MK0499 from human ERG expressed in HEK293 cell membranes at 10 uM after 2 hrs by liquid scintillation counting analysis relative to control; details: membranes of HEK293 cells that express human ERG, probe [35S]-MK0499
How it was run: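 hERG binding assay measuring displacement of 35S-labelled MK-0499, a known hERG blocker.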

[2] = biological target: Sodium channel protein type 9 subunit alpha (Homo sapiens, UniProt Q15858); experiment: Inhibition of human NaV1.7 channel expressed in HEK293 cells by FRET assay; format: cell-based
How it was run: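 HEK293 cells stably expressing human Nav1.7. Channel block was read in a functional membrane-potential assay based on FRET between two membrane-associated dyes; IC50 determined.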

[3] = test system: Rattus norvegicus; experiment: Analgesic activity in po dosed rat spinal nerve ligation neuropathic pain model assessed as reversal of allodynia measured at 2 to 4 hrs; format: functional
How it was run: (§1)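 Rat spinal nerve ligation model. Seven days after surgery, rats received a single oral dose (3, 10 or 30 mg/kg) of test agent or vehicle. Tactile allodynia was scored at 2, 4, 8 and 24 h post-dose with calibrated von Frey filaments using an up-down paradigm. Threshold is the force giving a 50% withdrawal rate. %MPE = (post-compound − post-SNL)/(pre-SNL − post-SNL) × 100, where 100% is full reversal.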

[4] = test system: Rattus norvegicus; experiment: Analgesic activity in rat spinal nerve ligation neuropathic pain model assessed as reversal of allodynia at 30 mg/kg, po measured at 2 hrs relative to control; format: functional; how it was run: as §1
[5] = test system: Rattus norvegicus; experiment: Neurotoxicity in rat assessed as reduction in latency time at => 30 mg/kg, po after 2 hrs by rotarod test relative to vehicle-treated control; format: toxicity, organism-based; design: dose 30 mg/kg, route oral; scale not given: the % may be the effect or the level left; details: in vivo
How it was run: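 Rats trained on rotarod 3 min at 10 rpm; single oral dose of test compound or vehicle (30 or 100 mg/kg); tested at 2 and 4 h post-dose with speed at 10 rpm for 60 s then accelerated to 60 rpm; time to fall after start of acceleration recorded. Significant impairment defined as >20% reduction in latency time.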

[6] = test system: Rattus norvegicus; experiment: Dose normalized AUC in Sprague-Dawley rat at 3 mg/kg, po; format: ADME, organism-based; design: dose 3 mg/kg, route oral; details: in vivo
How it was run: (§2)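 Fasted male Sprague–Dawley rats (n = 3 per route) were dosed with 1.5 mg/mL solutions in PEG300/water or DMSO/PEG300/water, either 1.0 mg/kg iv via femoral-vein cannula or 3.0 mg/kg by oral gavage. Blood was sampled at 5 min (iv only), 15 and 30 min, and 1, 2, 4, 6 and 8 h. Plasma levels were measured by LC–MS/MS after acetonitrile protein precipitation.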

[7] = Plasma clearance in Sprague-Dawley rat at 3 mg/kg, po and 1 mg/kg, iv; format: ADME, organism-based; how it was run: as §2
[8] = Oral bioavailability in Sprague-Dawley rat at 3 mg/kg; format: ADME, organism-based; details: in vivo; how it was run: as §2
[9] = Half life in Sprague-Dawley rat at 3 mg/kg, po and 1 mg/kg, iv; format: ADME, organism-based; details: in vivo; how it was run: as §2

Sequence of hERG (KCNH2) (Q12809 whole entry): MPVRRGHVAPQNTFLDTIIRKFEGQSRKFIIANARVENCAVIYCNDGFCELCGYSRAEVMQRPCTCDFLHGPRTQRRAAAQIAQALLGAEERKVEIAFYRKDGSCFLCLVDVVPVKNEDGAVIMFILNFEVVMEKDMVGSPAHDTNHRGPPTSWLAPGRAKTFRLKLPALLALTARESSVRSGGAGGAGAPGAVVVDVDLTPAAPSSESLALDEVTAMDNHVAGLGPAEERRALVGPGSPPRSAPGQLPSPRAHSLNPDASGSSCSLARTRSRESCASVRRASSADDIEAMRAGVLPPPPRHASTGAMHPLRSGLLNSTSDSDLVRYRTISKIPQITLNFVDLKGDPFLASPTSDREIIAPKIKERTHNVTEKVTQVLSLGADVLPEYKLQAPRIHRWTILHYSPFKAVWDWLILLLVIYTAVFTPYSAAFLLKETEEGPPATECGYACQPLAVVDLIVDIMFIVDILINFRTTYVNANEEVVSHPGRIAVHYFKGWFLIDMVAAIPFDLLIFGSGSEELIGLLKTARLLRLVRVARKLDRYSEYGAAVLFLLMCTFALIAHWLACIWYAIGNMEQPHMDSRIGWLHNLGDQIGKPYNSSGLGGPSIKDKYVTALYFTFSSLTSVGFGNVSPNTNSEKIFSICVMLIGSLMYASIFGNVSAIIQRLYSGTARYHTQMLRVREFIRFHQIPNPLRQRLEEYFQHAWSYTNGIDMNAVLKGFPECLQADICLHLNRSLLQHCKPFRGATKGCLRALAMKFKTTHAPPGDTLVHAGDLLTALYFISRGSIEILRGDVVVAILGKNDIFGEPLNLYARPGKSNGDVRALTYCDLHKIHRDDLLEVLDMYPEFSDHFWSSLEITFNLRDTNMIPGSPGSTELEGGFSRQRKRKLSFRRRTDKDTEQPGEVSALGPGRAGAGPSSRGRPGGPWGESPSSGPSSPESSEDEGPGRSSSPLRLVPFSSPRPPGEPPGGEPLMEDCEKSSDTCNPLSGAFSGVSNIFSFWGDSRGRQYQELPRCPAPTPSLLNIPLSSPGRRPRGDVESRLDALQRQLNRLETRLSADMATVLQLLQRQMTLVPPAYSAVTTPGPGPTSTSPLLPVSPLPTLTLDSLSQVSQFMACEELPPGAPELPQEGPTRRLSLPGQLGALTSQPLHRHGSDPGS
Sequence of Sodium channel protein type 9 subunit alpha (Q15858 whole entry): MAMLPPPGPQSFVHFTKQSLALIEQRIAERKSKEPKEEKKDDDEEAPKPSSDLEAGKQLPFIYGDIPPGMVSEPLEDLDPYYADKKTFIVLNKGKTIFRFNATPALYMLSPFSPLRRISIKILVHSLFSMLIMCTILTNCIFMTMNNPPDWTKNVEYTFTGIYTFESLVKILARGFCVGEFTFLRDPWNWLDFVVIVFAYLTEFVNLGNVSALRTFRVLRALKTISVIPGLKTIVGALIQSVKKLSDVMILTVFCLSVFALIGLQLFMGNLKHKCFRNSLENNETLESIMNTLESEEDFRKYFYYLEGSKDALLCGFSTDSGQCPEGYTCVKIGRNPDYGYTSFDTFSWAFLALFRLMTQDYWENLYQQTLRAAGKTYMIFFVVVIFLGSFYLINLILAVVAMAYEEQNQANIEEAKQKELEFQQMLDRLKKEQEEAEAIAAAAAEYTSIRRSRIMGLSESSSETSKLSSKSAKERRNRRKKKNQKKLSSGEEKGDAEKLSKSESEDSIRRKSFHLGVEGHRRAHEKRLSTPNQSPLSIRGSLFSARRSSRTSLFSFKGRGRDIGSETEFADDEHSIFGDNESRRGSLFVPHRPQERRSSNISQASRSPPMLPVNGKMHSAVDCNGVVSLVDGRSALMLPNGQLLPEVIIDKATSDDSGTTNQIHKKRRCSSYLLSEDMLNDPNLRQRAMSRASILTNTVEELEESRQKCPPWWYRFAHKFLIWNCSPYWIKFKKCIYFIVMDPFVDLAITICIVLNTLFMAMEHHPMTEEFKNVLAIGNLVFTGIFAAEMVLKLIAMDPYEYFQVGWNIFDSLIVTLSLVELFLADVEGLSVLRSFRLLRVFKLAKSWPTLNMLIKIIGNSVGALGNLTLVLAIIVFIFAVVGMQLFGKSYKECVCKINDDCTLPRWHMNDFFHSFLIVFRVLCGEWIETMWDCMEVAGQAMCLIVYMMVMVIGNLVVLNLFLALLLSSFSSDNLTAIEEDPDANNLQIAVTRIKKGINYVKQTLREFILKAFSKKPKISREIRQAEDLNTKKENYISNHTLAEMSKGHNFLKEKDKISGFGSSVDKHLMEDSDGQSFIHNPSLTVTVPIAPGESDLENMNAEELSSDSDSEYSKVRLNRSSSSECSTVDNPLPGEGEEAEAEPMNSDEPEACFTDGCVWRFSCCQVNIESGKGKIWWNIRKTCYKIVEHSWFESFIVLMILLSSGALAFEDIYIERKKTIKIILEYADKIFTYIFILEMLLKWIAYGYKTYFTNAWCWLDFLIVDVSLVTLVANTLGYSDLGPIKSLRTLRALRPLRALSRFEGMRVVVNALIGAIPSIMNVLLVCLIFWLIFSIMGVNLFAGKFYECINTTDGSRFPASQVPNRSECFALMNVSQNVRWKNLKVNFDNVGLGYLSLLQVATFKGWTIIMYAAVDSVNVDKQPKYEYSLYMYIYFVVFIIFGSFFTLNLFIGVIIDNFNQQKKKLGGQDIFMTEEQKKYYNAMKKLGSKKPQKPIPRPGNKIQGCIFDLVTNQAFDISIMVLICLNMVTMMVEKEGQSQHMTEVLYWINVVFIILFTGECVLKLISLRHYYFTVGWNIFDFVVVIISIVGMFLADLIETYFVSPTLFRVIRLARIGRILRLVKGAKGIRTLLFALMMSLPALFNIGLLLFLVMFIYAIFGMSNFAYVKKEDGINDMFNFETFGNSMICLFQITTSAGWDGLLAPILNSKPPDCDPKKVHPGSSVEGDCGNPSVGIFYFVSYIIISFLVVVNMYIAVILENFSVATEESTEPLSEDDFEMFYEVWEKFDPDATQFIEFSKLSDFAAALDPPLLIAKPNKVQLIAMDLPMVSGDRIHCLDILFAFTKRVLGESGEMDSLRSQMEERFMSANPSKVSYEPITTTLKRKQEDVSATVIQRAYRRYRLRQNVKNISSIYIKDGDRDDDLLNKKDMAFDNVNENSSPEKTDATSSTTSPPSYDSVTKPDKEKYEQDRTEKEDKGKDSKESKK

Row | Compound | inhibition at 2 h, 10 µM [1] [%] | pIC50 [2] | ED50 [3] [mg/kg] | Activity [4] [%] | Activity [5] [%] | AUC/dose [6] [µM·h/mg/kg] | clearance [7] [mL/min/kg] | bioavailability [8] [%] | half-life [9] [h]
1 | CC1CC1N1C(=O)[C@H](NC(=O)[C@@H](Cc2ccccc2F)NC(=O)C2CC2C(F)(F)F)CCc2c(F)c(F)cc(F)c21 (stereo partly drawn) | 54 | 7.00 | – | – | – | – | – | – | –
2 | NCC1(CC(=O)O)CCCCC1 [GABAPENTIN] | – | – | 50 | 36 | > 20 | – | – | – | –
3 | CC(C)N1C(=O)[C@H](NC(=O)[C@@H](Cc2ccccc2F)NC(=O)c2ccccc2C(F)(F)F)CCc2c(F)c(F)cc(F)c21 | 10 | 6.64 | – | – | – | – | – | – | –
4 | Cc1cccc(C)c1OCC(C)N (stereo not drawn) [MEXILETINE] | – | – | 45 | 42 | – | – | – | – | –
5 | CC(C)N1C(=O)[C@H](NC(=O)[C@@H](Cc2ccccc2F)NC(=O)c2ccc(F)cc2C(F)(F)F)CCc2cc(Cl)cc(F)c21 | 17 | 6.59 | – | – | – | 0.93 | 21 | 74 | 1.9
6 | O=C(N[C@H](Cc1ccccc1F)C(=O)N[C@@H]1CCc2c(F)c(F)cc(F)c2N(C2CC2)C1=O)c1ccc(F)cc1C(F)(F)F | 31 | 7.07 | – | – | – | – | – | – | –
7 | CC(C)N1C(=O)[C@H](NC(=O)[C@@H](Cc2ccccc2OC(F)(F)F)NC(=O)OC(C)(C)C)CCc2ccccc21 | – | – | – | – | – | 0.31 | – | – | –
8 | CC(C)N1C(=O)[C@H](NC(=O)[C@@H](Cc2ccccc2F)NC(=O)c2ccc(F)cc2C(F)(F)F)CCc2cc(Cl)ccc21 | – | – | – | – | – | 0.58 | – | – | –
9 | CC(C)N1C(=O)[C@H](NC(=O)[C@@H](Cc2ccccc2OC(F)(F)F)NC(=O)OC(C)(C)C)CCc2cc(Cl)ccc21 | – | – | – | – | – | 0.71 | – | – | –
10 | CC(C)N1C(=O)[C@H](NC(=O)[C@@H](Cc2ccccc2F)NC(=O)c2ccccn2)CCc2c(F)c(F)cc(F)c21 | 22 | 6.35 | – | – | – | – | – | – | –
11 | CC(C)N1C(=O)[C@H](NC(=O)[C@@H](Cc2ccccc2F)NC(=O)c2ccc(F)cc2C(F)(F)F)CCc2cc(C(F)(F)F)ccc21 | 10 | 6.44 | – | – | – | 0.6 | 33 | 75 | 2.5
12 | CC(C)N1C(=O)[C@H](NC(=O)[C@@H](Cc2ccccc2OC(F)(F)F)NC(=O)OC(C)(C)C)CCc2ccc(C(F)(F)F)cc21 | 19 | 6.31 | – | – | – | 0.22 | 26 | 21 | 1.3
13 | CC(C)N1C(=O)[C@H](NC(=O)[C@@H](Cc2ccccc2F)NC(=O)c2ccc(F)cc2C(F)(F)F)CCc2c(F)c(F)cc(F)c21 | 20 | 6.99 | – | – | – | 1 | 19 | 68 | 5.6
14 | CC1CC1C(=O)N[C@H](Cc1ccccc1F)C(=O)N[C@@H]1CCc2c(F)c(F)cc(F)c2N(C(C)C)C1=O (stereo partly drawn) | 0 | 6.99 | – | – | – | 0.44 | 35 | 47 | 0.8
15 | CC(C)N1C(=O)[C@H](NC(=O)[C@@H](Cc2ccccc2OC(F)(F)F)NC(=O)OC(C)(C)C)CCc2cc(F)cc(F)c21 | 21 | 7.24 | – | – | – | 0.54 | 17 | 30 | 2.7
16 | CC(C)N1C(=O)[C@H](NC(=O)[C@@H](Cc2ccccc2OC(F)(F)F)NC(=O)OC(C)(C)C)CCc2cccc(F)c21 | 24 | 7.15 | – | – | – | 0.39 | 21 | 27 | 2.7
17 | CC(C)N1C(=O)[C@H](NC(=O)[C@@H](Cc2ccccc2F)NC(=O)c2ccc(F)cc2C(F)(F)F)CCc2cc(F)ccc21 | 36 | 6.60 | – | – | – | 0.45 | 36 | 56 | 1.7
18 | CC(C)N1C(=O)[C@H](NC(=O)[C@@H](Cc2ccccc2OC(F)(F)F)NC(=O)OC(C)(C)C)CCc2cc(F)ccc21 | 24 | 7.47 | – | – | – | 0.66 | 16 | 35 | 2.3
19 | CC(C)N1C(=O)[C@H](NC(=O)[C@@H](Cc2ccccc2F)NC(=O)C2CC2C(F)(F)F)CCc2c(F)c(F)cc(F)c21 (stereo partly drawn) | 2 | 6.86 | – | – | – | 0.79 | 23 | 62 | 2.2
20 | CC(C)N1C(=O)[C@H](NC(=O)[C@@H](Cc2ccccc2F)NC(=O)c2ccc(F)cc2C(F)(F)F)CCc2cc(F)cc(F)c21 | 34 | 6.58 | – | – | – | 0.42 | 21 | 31 | 1.9
21 | CC1CC1N1C(=O)[C@H](NC(=O)[C@@H](Cc2ccccc2F)NC(=O)c2ccc(F)cc2C(F)(F)F)CCc2c(F)c(F)cc(F)c21 (stereo partly drawn) | 44 | 6.88 | – | – | – | – | – | – | –
22 | CC(C)N1C(=O)[C@H](NC(=O)[C@@H](Cc2ccccc2OC(F)(F)F)NC(=O)OC(C)(C)C)CCc2cc(C(F)(F)F)ccc21 | 7 | 6.74 | – | – | – | 0.41 | 39 | 59 | 1.9
23 | CC(C)N1C(=O)[C@H](NC(=O)[C@@H](Cc2ccccc2OC(F)(F)F)NC(=O)OC(C)(C)C)CCc2c(F)c(F)cc(F)c21 | 24 | 7.17 | – | – | – | – | – | – | –
24 | CC(C)N1C(=O)[C@H](NC(=O)[C@@H](Cc2ccccc2OC(F)(F)F)NC(=O)OC(C)(C)C)CCc2ccc(F)cc21 | 26 | 7.74 | – | – | – | 0.2 | 29 | 20 | 2.5
